Screening results from PubChem BioAssay.
NOD2-RIPK2 inh: inhibitors of human NOD2-RIPK2 interaction; O43353; CHO BLA complementation NOD2-RIPK2, CCF4 ratio; inhibition, % at 4.98 µM; hit rate 0.38% among 360,000; in the data active = inhibition above about 21%;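 also: 0% = vehicle only and 100% = reference blocker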
Target sequence (O43353 whole entry, looked up): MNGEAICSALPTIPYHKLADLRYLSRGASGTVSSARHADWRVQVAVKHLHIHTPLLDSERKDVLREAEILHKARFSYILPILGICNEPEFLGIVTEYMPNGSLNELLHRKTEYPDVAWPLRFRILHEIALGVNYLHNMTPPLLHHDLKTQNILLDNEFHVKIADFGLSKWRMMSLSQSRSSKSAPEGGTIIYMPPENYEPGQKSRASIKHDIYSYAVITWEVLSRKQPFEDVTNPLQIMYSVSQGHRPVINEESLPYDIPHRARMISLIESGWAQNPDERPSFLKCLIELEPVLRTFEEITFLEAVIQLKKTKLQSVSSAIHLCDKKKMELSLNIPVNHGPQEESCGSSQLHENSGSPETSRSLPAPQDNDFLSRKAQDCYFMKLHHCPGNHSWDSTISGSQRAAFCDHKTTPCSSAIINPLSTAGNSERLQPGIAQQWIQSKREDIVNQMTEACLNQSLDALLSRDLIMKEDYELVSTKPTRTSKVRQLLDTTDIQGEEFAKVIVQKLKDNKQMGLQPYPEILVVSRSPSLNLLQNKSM
TLR9-MyD88 block: inhibitors of human TLR9-MyD88 binding. Q9NR96+Q99836. CHO BLA complementation TLR9-MyD88, CCF4 FRET ratio. inhibition, % at 4.98 µM. hit rate 0.21% among 340,000. AID 504734;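 active = inhibition above the mean over all tested compounds plus 3 SD, cut at about 21% in these data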;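 also: 0% = DMSO only wells and 100% = clavulanate BLA inhibitor control wells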
Beta2AR agonist: agonists of human beta-2 adrenergic receptor inducing internalization. Am2.2-beta2AR cells, FAP receptor internalization, flow cytometry. AID 504454. response, % (no concentration beside the values). hit rate 0.43% among 340,000;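 active = response above a set limit, near 3 SD of response in nonfluorescent compounds, cut at about 42% in these data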
ABHD5-PLIN5 inh: ABHD5-PLIN5 protein interaction inhibition; Q00G26+Q8WTS1; Split G. princeps luciferase complementation, luminescence, 4 h; inhibition, % at 4 µM; hit rate 0.78% among 360,000;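 active = inhibition above the mean inhibition across every tested compound plus 3 SD, cut at about 22% in these data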;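 also: 0% = DMSO only wells and the 100% control is not disclosed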
Dynein transport: blocks dynein driven cargo transport along microtubules. 3617.4 mouse cells, GR-EGFP nuclear translocation imaging; test concentration mostly 20 µM; stimulated with dexamethasone, 1 µM; stronger effect = lower value. z-score, hits read low. hit rate 0.47% among 220,000;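 active = plate z-score of nuclear minus cytoplasmic receptor signal below a set negative limit, without overly bright fluorescence or cell loss, cut at about -3.5 in these data, passing the limit was not always enough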;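 also: z-score of nuclear minus cytoplasmic ring GR-EGFP intensity difference per well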
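Buffer or medium: tet-free, stripped-serum medium; Also added: dexamethasone, 1.0 µM final; Technique: high-content fluorescence imaging after fixation; Times: 48 h induction, 1 h compound, 30 min dex at 37 °C; Read-out: per-cell GR-EGFP intensity, nucleus versus surrounding cytoplasmic ring, well-averaged.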
TLR4 MyD88 comp: inhibitors of human TLR4-MyD88 binding | HeLa CL3-4 TLR4/MyD88 BLA complementation, FRET ratio | inhibition, % at 8.4 µM | hit rate 0.18% among 200,000 | AID 861; in the data active = inhibition above about 25%;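 also: 0% = vehicle and 100% = reference inhibitor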
ABHD5-PLIN5 conf: confirmation of human ABHD5-PLIN5 interaction inhibitors; hit rate 67% among 2,200; biochemical ABHD5-PLIN5 interaction, luminescence; inhibition, % at 4 µM; shares compounds with ABHD5-PLIN5 inh; in the data active = inhibition above about 23%;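 also: 0% = DMSO vehicle wells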
HNF4 counter: active in HNF4 split-luciferase counter-screen for ABHD5-PLIN5 inhibitors | hit rate 77% among 2,200 | inhibition, % at 4 µM | HNF4 dimerization, luminescence, biochemical | AID 651674 | shares compounds with ABHD5-PLIN5 inh;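 active = mean inhibition across replicate wells exceeding the computed hit threshold, cut at about 13% in these data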;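 also: light from luciferase halves that rejoin when HNF4 fusion proteins dimerize; 0% = DMSO only wells and the 100% control is not given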
Numbers without * were called inactive; · = no result shown. Rows were chosen to be rich in hits. Some 1.6% of all compounds tested hit in one or more screens of this group.

SMILES | NOD2-RIPK2 inh | TLR9-MyD88 block | Beta2AR agonist | ABHD5-PLIN5 inh | Dynein transport | TLR4 MyD88 comp | ABHD5-PLIN5 conf | HNF4 counter
O=C1C=C(N2CCN(C3=CC(=O)CCC3)CC2)CCC1 | -3.0 | 0.1 | -4.2 | 47.7* | 0.961 | -4.0 | 9.5 | 19.5*
CCOC(=O)[C@]12CCC=C1N(Cc1ccc(Cl)cc1Cl)C(=O)[C@H](CC(=O)NCc1cccc(C(F)(F)F)c1)C2 | -2.1 | · | · | 25.5* | · | · | 20.9 | 0.8
CCN(C(=O)CN1C(=O)S/C(=C\C=C\c2ccccc2)C1=O)C1CCS(=O)(=O)C1 (configuration not stated) | -8.7 | -7.5 | -9.3 | 56.4* | · | · | 16.9 | 22.0*
Cc1cccc2c(=O)n(C(=O)c3ccccc3)c(N)nc12 | 6.4 | -1.8 | · | 7.9 | · | · | · | ·
CC(OC(=O)/C=C/c1ccc2ccccc2n1)C(=O)N(C)c1ccccc1 (configuration not stated) | -8.8 | 4.0 | 21.8 | -1.4 | · | · | · | ·
O=S(=O)(/N=C(/c1ccccc1)N1CCOCC1)c1ccc(F)cc1F | -2.3 | -3.6 | -3.4 | 6.3 | · | · | · | ·
COC1=C(Nc2ccccc2OC)C(=O)c2ccccc2C1=O | 3.8 | · | -32.8 | -13.7 | 0.437 | · | · | ·
CN1OC[C@@H]2CN(S(=O)(=O)c3ccccc3)[C@H](c3cccc(Br)c3)C[C@@H]21 | -9.9 | -8.7 | -1.1 | 5.3 | · | · | · | ·
OC(CNCC1CCCO1)Cn1c2ccc(Cl)cc2c2cc(Cl)ccc21 (configuration not stated) | 8.2 | -7.6 | 32.6 | 35.4* | -1.04 | -3.6 | 13.2 | 8.1
Cc1ccc([N+](=O)[O-])cc1NC(=O)CSc1nncn1-c1ccccn1 | -9.4 | 1.0 | -10.8 | 23.9* | · | · | -2.3 | 5.1
COc1ccc(CN(C)C(=O)c2cc(S(=O)(=O)N3CCCCCC3)ccc2OC)cc1OC | -20.1 | -4.1 | 2.6 | 10.9 | · | · | · | ·
O=C(Nc1ccccc1OC(F)F)c1ccc(N2CCCC2=O)cc1 | -1.5 | 3.7 | · | 1.3 | · | · | · | ·
CC(C)OCCCNc1nc2c(cnn2C)c(=O)[nH]1 | 7.9 | -1.3 | 7.0 | -7.3 | · | · | · | ·
CCCCCCCCCn1c2c(c(=N)c3c1CCC3)CCC2 | 5.6 | 1.8 | 6.4 | 21.3 | -2.09 | 16.6 | · | ·
CCOC(=O)C1CCCCN1C(=O)/C(=C/c1ccc(OC)cc1)c1ccc(OC)c(OC)c1 (configuration not stated) | -4.0 | -2.8 | 0.6 | 24.5* | · | · | -3.8 | -0.2
O=C(/C=C/c1ccccc1)CC(O)(c1ccccc1)C(F)(F)F (configuration not stated) | 14.6 | -9.3 | 38.9 | 81.3* | -2.86 | 7.7 | 98.7* | 89.3*
CCCCOCCCNC(=O)C[C@@H]1C[C@@]2(C(=O)OC)CC(C)(C)CC=C2N(Cc2ccco2)C1=O | 13.6 | · | · | 7.1 | · | · | · | ·
CCC(C)CN1C(=O)CN(S(C)(=O)=O)CC1(C)C(=O)NCc1ccccc1 (configuration not stated) | -1.5 | · | · | 5.4 | · | · | · | ·
COc1cc(C(=O)/C=C/c2cccnc2)ccc1O | 0.2 | -6.6 | 21.8 | 24.2* | · | · | 60.8* | 54.8*
COc1ccc(/C=C/C(=O)NCc2ccc3c(c2)OCO3)cc1OC | -2.3 | 3.3 | 0.5 | 96.2* | · | · | 4.6 | 1.2
Cc1ccc(/C(O)=C2/C(=O)C(=O)OC2c2ccc(Cl)cc2)cc1 (configuration not stated) | 3.7 | -4.7 | -0.1 | 31.6* | 0.368 | 8.6 | 57.4* | 36.6*
C=CCNc1sc(C(=O)c2ccccc2)c(N)c1C#N | -9.8 | -5.6 | -6.4 | -1.7 | 0.651 | -5.9 | · | ·
COc1ccccc1CNC(=O)COc1ccc(S(=O)(=O)N2CCOCC2)cc1C | -3.9 | -6.0 | -5.7 | -1.9 | · | · | · | ·
Cc1ccc(Nc2nc(-c3cccnc3)nc3ccccc23)cc1 | -9.6 | -6.6 | 9.6 | -4.4 | -0.0837 | · | · | ·
NCCCCCc1cn(CC(=O)NCCCCCCCCCCC(=O)N2CCNCC2)nn1 | -2.5 | -1.7 | 1.2 | 93.4* | · | · | 3.7 | 2.5
SMILES | NOD2-RIPK2 inh | TLR9-MyD88 block | Beta2AR agonist | ABHD5-PLIN5 inh | Dynein transport | TLR4 MyD88 comp | ABHD5-PLIN5 conf | HNF4 counter
Cc1cccc2sc(NNC(=O)c3ccc(S(=O)(=O)N4CCCC(C)C4)cc3)nc12 (configuration not stated) | -0.8 | 7.7 | 21.9 | 1.6 | 0.788 | -6.6 | · | ·
Cc1ccc(C(=O)/C=C/c2ccc(F)cc2)o1 | 3.9 | -6.4 | 9.8 | 42.1* | -1.29 | -10.9 | 62.0* | 46.8*
N#CCC(=O)N/N=C\c1cc(Br)ccc1OC/C=C/c1ccccc1 | 0.4 | -8.0 | 5.6 | -1.7 | · | · | · | ·
CCCCCCCCSC1=CC(=O)C(OC)=C(OC)C1=O | -2.7 | 9.2 | · | 64.9* | · | · | 100.0* | 104.1*
CC(=O)Oc1ccc(-n2c(=O)c3ccccc3c3ccccc3c2=O)cc1 | -19.8 | -4.2 | 7.4 | 0.7 | -1.15 | 8.7 | · | ·
COc1cc(CNS(=O)(=O)c2ccc3c(c2)CC(C)N3C(C)=O)cc(OC)c1OC (configuration not stated) | -4.9 | -15.6 | 3.9 | 0.1 | · | · | · | ·
COc1ccc(/C=C2\Cc3ccccc3C2=O)cc1OC | -6.6 | -6.4 | 1.4 | 4.2 | 0.0535 | · | · | ·
O=C1/C(=C/c2cccnc2)CC/C1=C\c1cccnc1 | -17.2 | -5.6 | 0.1 | 41.7* | -2.52 | 4.9 | 71.9* | 50.4*
c1ccc(N2CCOCCOCCOCCOCCOCC2)cc1 | -4.0 | -8.4 | 1.9 | -5.5 | -0.588 | -6.2 | · | ·
COCCNC(=O)c1cc(-c2ccccc2)sc1N | -15.1 | · | · | 27.9* | · | · | 0.9 | -0.7
Cc1csc(N=Nc2ccc(N(C)C)cc2)[n+]1[O-] | -4.0 | 5.1 | · | 28.7* | · | · | 26.4* | 31.6*
CC1C(=O)N(Cc2cn(CCC3OCCCO3)nn2)CCS(=O)(=O)N1Cc1ccc(-c2ccncc2)cc1 (configuration not stated) | -0.6 | -3.8 | · | 6.2 | · | · | · | ·
O=C1OCc2ccc([N+](=O)[O-])cc21 | -22.4 | 2.7 | -0.8 | -4.9 | · | · | · | ·
COC(=O)c1ccc(/C=C/C(=O)c2ccc(OC)c(OC)c2)cc1 | 7.4 | 5.9 | 9.4 | 32.9* | 0.18 | 3.1 | 65.6* | 60.7*
CN(C)C=Nc1nonc1-c1ccccc1 | 0.2 | -8.5 | 2.2 | 1.8 | -0.35 | · | · | ·
O=C(Cc1c(F)c(F)c(F)c(F)c1F)Nc1nc(-c2ccccc2)cs1 | -0.9 | -4.3 | 14.4 | -3.8 | · | · | · | ·
O=C(Cc1cccc([N+](=O)[O-])c1)Nc1ccc(C(=O)N2CCCCC2)cc1 | -7.3 | -5.1 | 1.8 | 25.5* | · | · | 4.8 | 3.7
